From ChEMBL document CHEMBL1154281 (J Med Chem, 2009)
The source made the active and inactive calls. No cut-off for these calls is given here. Numbered stars: 1 amine (or outer) side, 2 acyl side, 3 side chain; on linkers, the order of the positions; unused ones are H or OH. Square brackets hold non-standard residues; d marks the D form. Peptide text beside a SMILES is read from it. X1 = O=C([C@@H]1Cc2nc[nH]c2CN1[*:1])[*:2]; Tic = O=C(O)[C@@H]1Cc2ccccc2CN1

Tests used:
[1] = target: T1, Type-1 angiotensin II receptor (Homo sapiens) (UniProt P30556); assay: Displacement of [3H]valsartan from human recombinant AT1 receptor expressed in CHO cells at 10 uM after 40 mins by liquid scintillation counting; type: cell-based
T1 sequence (whole entry): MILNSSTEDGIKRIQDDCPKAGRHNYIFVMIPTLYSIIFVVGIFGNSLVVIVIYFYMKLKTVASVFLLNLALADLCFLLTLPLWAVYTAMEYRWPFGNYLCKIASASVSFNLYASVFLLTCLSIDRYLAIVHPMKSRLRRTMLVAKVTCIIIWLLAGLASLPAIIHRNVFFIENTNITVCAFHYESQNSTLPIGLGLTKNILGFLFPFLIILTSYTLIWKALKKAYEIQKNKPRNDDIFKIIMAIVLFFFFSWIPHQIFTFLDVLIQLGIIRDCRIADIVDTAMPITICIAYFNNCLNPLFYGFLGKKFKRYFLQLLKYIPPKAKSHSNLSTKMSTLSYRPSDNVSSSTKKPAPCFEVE
Outline: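 Intact CHO-AT1 cells, human AT1 receptor stably expressed, prewashed in PBS, then 15 min in DMEM at 37 °C. Test agent at 10^-5 M with [3H]Valsartan (final 1.5 nM) for 40 min at 37 °C. Nonspecific binding with 1 μM Candesartan. Specific binding reported as percent of control, binding in medium only. Cell-bound radioactivity solubilized in 0.2 M NaOH and counted.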

[2] = Metabolic stability in CHOK1 cells harboring endogenous IRAP at 0.1 to 10000 nM pretreated for 40 mins by [3H]angiotensin 4 competition binding assay in absence of chelator EDTA and 1, 10-phenantroline; type: ADME, cell-based, Cricetulus griseus; details: chinese hamster, cho-k1, 40 min, 10 µM
Outline: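 Membrane homogenates of CHO-K1 cells carrying endogenous IRAP, equivalent to 4×10^5 cells, in 50 mM Tris-HCl pH 7.4 assay buffer. Preincubated 40 min at 37 °C with compound, no chelator added. [3H]Ang IV (final 3 nM) then added for 30 min at 37 °C. Nonspecific binding with 10 μM Ang IV. Filtered on BSA-presoaked GF/B filters and counted. Specific binding given as percent of control.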

[3] = target: T2, Type-1 angiotensin II receptor (Homo sapiens, UniProt P30556); assay: Displacement of [3H]valsartan from human recombinant AT1 receptor expressed in CHO cells after 40 mins by liquid scintillation counting; type: cell-based
T2 sequence (P30556 whole entry): T1 sequence (whole entry)
Outline: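 CHO cells stably expressing human AT1 receptor, washed twice in PBS at room temperature, then 15 min in DMEM at 37 °C. Competition with [3H]Valsartan (final 1.5 nM) over a full dose range for 40 min at 37 °C. Nonspecific binding defined with 1 μM Candesartan. Cells washed 3× in cold PBS and lysed in 0.2 M NaOH before scintillation counting. IC50 by nonlinear regression, Ki by Cheng–Prusoff.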

Structure (SMILES): CC[C@H](C)[C@H](NC(=O)[C@H](Cc1ccc(O)cc1)NC(=O)[C@@H](N)C(C)C)C(=O)N[C@H]1Cc2c([nH]c3ccccc23)CN(CC(=O)N[C@@H](Cc2ccccc2)C(=O)O)C1=O
- Activity [1]: inactive
- Stability [2]: Unstable

Structure (SMILES): CC[C@H](C)[C@H](NC(=O)[C@H](Cc1ccc(O)cc1)NC(=O)[C@@H](CN)C(C)C)C(=O)N[C@H]1Cc2ccccc2CN(CC(=O)N[C@@H](Cc2ccccc2)C(=O)O)C1=O
- Ki [3]: 141 nM
- Activity [1]: Active
- Stability [2]: Stable

Structure (SMILES): CC[C@H](C)[C@H](NC(=O)[C@H](Cc1ccc(O)cc1)NC(=O)[C@@H](CN)C(C)C)C(=O)N[C@H]1Cc2c([nH]c3ccccc23)CN(CC(=O)N[C@@H](Cc2ccccc2)C(=O)O)C1=O
- Activity [1]: inactive
- Stability [2]: Stable

Structure (SMILES): CC[C@H](C)[C@H](NC(=O)[C@H](Cc1ccc(O)cc1)NC(=O)[C@@H](N)C(C)C)C(=O)N1Cc2ccccc2C[C@H]1C(=O)N1CCC[C@H]1C(=O)N[C@@H](Cc1ccccc1)C(=O)O (H-VYI[Tic]PF-OH)
- Activity [1]: inactive

Structure (SMILES): CC[C@H](C)[C@H](NC(=O)[C@H](Cc1ccc(O)cc1)NC(=O)[C@@H](N)C(C)C)C(=O)N1Cc2[nH]cnc2C[C@H]1C(=O)N1CCC[C@H]1C(=O)N[C@@H](Cc1ccccc1)C(=O)O (H-VYI[X1]PF-OH)
- Activity [1]: inactive

Structure (SMILES): CC[C@H](C)[C@H](NC(=O)[C@H](Cc1ccc(O)cc1)NC(=O)[C@@H](N)C(C)C)C(=O)N[C@H]1Cc2ccccc2CN(CC(=O)N[C@@H](Cc2ccccc2)C(=O)O)C1=O
- Activity [1]: inactive
- Stability [2]: Unstable
